# Assay results from ChEMBL document CHEMBL1154737, “Design, synthesis, and biological evaluation of substituted naphthalene imides and diimides as anticancer agent” (J Med Chem, 2009).
# Activity calls are given as the source filed them. The rule behind the calls is not given here.
# What was measured:
# [1] = test system: Calf thymus DNA; assay: Displacement of ethidium bromide from calf thymus DNA by fluorescence assay; format: nucleic-acid assay, Bos taurus; conditions: for Kapp: Bos taurus
# In short: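 Fluorometric intercalator displacement. EC50 is the drug concentration that cuts DNA-bound ethidium fluorescence by 50%, given as the mean of three determinations ± SEM. Apparent binding constant is calculated taking the ethidium binding constant as 10^7 M-1.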
# [2] = test system: HL-60; assay: Induction of apoptosis in human HL60 cells assessed as caspase 3 activation at 5 uM after 4 hrs by DEVDase activity assay; format: functional, cell-based
# In short: (§1)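 HL60 cells exposed to 5 μM for 4 or 24 h. DEVDase (effector caspase 3/7) activity measured on the DEVD peptide substrate.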
# [3] = test system: HL-60; assay: Induction of apoptosis in human HL60 cells assessed as caspase 3 activation at 5 uM after 24 hrs by DEVDase activity assay; format: functional, cell-based; in short: as §1
# [4] = test system: SH-SY5Y; assay: Cytotoxicity against human SH-SY5Y assessed as p53 protein accumulation at 5 uM after 20 hrs by Western blotting; format: functional, cell-based
# In short: (§2)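 SH-SY5Y cells treated 20 h with 5 μM, then harvested. Protein content and phosphorylation status in cell extracts read by Western blotting at 50 μg protein per lane.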
# [5] = test system: SH-SY5Y; assay: Cytotoxicity against human SH-SY5Y assessed as cell viability at 5 uM after 20 hrs by trypan blue exclusion assay; format: functional; conditions: read-out: Activity
# In short: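 SH-SY5Y cells exposed to 5 μM for 20 h. Viable cell fraction assessed by dye exclusion.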
# [6] = test system: SH-SY5Y; assay: Cytotoxicity against human SH-SY5Y assessed as decrease in ERK1 protein level at 5 uM after 20 hrs by Western blotting; format: functional, cell-based; in short: as §2
# [7] = test system: SH-SY5Y; assay: Cytotoxicity against human SH-SY5Y assessed as decrease in ERK2 protein level at 5 uM after 20 hrs by Western blotting; format: functional, cell-based; in short: as §2
# [8] = test system: SH-SY5Y; assay: Cytotoxicity against human SH-SY5Y assessed as decrease in ERK1 phosphorylation at 5 uM after 20 hrs by Western blotting; format: functional, cell-based; in short: as §2
# [9] = test system: SH-SY5Y; assay: Cytotoxicity against human SH-SY5Y assessed as decrease in ERK2 phosphorylation at 5 uM after 20 hrs by Western blotting; format: functional, cell-based; in short: as §2
# [10] = test system: HL-60; assay: Cytotoxicity against human HL60 cells after 24 hrs by dye exclusion assay; conditions: HL-60, 24 h
# [11] = test system: SK-BR-3; assay: Cytotoxicity against human SKBR3 cells after 72 hrs by MTT assay; format: functional, cell-based; conditions: SK-BR-3, 72 h
# In short: (§3)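 MTT growth-inhibition assay on SKBR-3 breast cancer and CEM leukemia cells, 72 h exposure over 0.1–10 μM. IC50 is the concentration giving 50% growth inhibition, derived by linear regression and reported as a mean of six experiments. Single-concentration entries are taken at 10 μM, the top of the range.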
# [12] = test system: CCRF-CEM; assay: Cytotoxicity against human CCRF-CEM cells after 72 hrs by MTT assay; format: functional, cell-based; in short: as §3
# [13] = biological target: DNA topoisomerase 2-alpha (Homo sapiens) (UniProt P11388); assay: Stimulation of human recombinant topoisomerase 2alpha-mediated SV40 DNA cleavage at 10 uM after 45 mins by PAGE
# Sequence of DNA topoisomerase 2-alpha (Homo sapiens) (P11388 whole entry): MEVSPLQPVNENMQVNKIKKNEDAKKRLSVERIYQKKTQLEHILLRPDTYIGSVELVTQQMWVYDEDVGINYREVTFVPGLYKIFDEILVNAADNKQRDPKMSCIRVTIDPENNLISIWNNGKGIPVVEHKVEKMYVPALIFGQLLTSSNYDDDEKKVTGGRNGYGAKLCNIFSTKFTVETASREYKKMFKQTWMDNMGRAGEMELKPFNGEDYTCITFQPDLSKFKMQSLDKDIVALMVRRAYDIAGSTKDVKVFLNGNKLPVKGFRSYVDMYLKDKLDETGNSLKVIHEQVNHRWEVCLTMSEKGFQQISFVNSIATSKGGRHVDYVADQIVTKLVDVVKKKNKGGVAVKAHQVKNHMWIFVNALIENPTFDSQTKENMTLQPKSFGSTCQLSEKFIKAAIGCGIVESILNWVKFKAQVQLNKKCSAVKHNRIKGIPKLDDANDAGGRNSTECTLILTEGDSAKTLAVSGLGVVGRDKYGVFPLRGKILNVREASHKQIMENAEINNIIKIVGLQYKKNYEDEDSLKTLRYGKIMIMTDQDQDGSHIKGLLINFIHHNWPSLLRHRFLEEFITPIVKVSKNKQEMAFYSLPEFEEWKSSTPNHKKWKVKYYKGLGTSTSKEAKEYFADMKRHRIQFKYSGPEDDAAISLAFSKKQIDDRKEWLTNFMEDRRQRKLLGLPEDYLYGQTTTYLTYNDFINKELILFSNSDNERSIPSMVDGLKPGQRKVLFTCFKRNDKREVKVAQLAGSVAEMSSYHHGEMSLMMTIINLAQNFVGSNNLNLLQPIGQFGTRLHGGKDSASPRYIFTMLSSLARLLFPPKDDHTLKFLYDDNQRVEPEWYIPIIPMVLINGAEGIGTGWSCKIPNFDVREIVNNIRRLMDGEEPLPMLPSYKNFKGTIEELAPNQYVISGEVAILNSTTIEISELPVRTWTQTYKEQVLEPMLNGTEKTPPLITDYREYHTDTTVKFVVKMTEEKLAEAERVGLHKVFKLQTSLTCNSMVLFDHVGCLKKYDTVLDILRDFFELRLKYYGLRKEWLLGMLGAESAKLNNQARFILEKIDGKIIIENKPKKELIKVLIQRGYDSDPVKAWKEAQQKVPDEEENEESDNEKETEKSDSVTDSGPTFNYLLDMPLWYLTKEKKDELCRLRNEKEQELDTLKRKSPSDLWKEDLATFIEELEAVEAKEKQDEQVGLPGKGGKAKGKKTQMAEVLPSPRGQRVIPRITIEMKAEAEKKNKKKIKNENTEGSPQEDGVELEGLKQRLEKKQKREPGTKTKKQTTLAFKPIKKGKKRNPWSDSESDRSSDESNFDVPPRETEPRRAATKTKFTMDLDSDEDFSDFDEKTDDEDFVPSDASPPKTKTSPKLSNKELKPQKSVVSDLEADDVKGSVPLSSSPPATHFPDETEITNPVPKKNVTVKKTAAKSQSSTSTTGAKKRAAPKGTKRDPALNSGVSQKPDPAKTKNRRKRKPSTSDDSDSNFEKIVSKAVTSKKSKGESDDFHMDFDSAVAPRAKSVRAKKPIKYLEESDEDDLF
# In short: (§4)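 Cleavage assay with recombinant human DNA topoisomerase IIα, using SV40 DNA as substrate, to test for stimulation of DNA cleavage (poison activity).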
# [14] = biological target: DNA topoisomerase 2-alpha (Homo sapiens) (UniProt P11388); assay: Stimulation of human recombinant topoisomerase 2alpha-mediated SV40 DNA cleavage at 50 uM after 45 mins by PAGE; in short: as §4
# [15] = test system: CCRF-CEM; assay: Cytotoxicity against human CCRF-CEM cells at 10 uM after 72 hrs by MTT assay; format: functional, cell-based; in short: as §3
# [16] = test system: SK-BR-3; assay: Cytotoxicity against human SKBR3 cells at 10 uM after 72 hrs by MTT assay; format: functional, cell-based; in short: as §3
# [17] = test system: HL-60; assay: Induction of apoptosis in human HL60 cells assessed as decrease in procaspase 3 level at 5 uM after 4 hrs by Western blotting; format: functional, cell-based
# In short: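 HL60 cells incubated 4 h with 5 μM. Extracted proteins analysed by Western blot for the 32 kDa procaspase 3 precursor and its active proteolytic fragment.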
# [18] = test system: HL-60; assay: Induction of apoptosis in human HL60 cells assessed as caspase 3 activation after 4 hrs by DEVDase activity assay; format: functional, cell-based
# In short: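 HL60 cells treated 4 h at the indicated doses, then collected. Caspase (DEVDase) activity determined.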
# [19] = test system: SH-SY5Y; assay: Induction of apoptosis in human SH-SY5Y cells assessed as caspase 3 activation at 5 uM after 24 hrs by DEVDase activity assay; format: functional, cell-based
# In short: (§5)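 SH-SY5Y neuroblastoma, H9c2 heart and Jurkat T cells treated 24 h with 5 μM. Caspase (DEVDase) activation measured, reported as mean ± SEM of triplicates.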
# [20] = test system: H9c2; assay: Induction of apoptosis in rat H9c2 cells assessed as caspase 3 activation at 5 uM after 24 hrs by DEVDase activity assay; format: cell-based; conditions: h9c2, 24 h; in short: as §5
# [21] = test system: Jurkat; assay: Induction of apoptosis in human Jurkat T cells assessed as caspase 3 activation at 5 uM after 24 hrs by DEVDase activity assay; format: functional, cell-based; in short: as §5
# [22] = test system: SH-SY5Y; assay: Cytotoxicity against human SH-SY5Y assessed as cell survival at 1 uM after 72 hrs by trypan blue exclusion assay; format: functional; conditions: read-out: Survival
# In short: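 SH-SY5Y neuroblastoma cells incubated with compound at 1 to 5 μM for the indicated times, including 24 h and 72 h. Viable cells were then counted by dye exclusion and expressed as cell survival.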
# [23] = test system: SH-SY5Y; assay: Cytotoxicity against human SH-SY5Y at 1 to 5 uM after 72 hrs by trypan blue exclusion assay; format: functional, cell-based
# In short: (§6)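 SH-SY5Y neuroblastoma cells incubated with compounds at 1 to 5 μM for the indicated times up to 72 h. Viable cells counted by dye exclusion.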
# [24] = test system: SH-SY5Y; assay: Cytotoxicity against human SH-SY5Y after 72 hrs by trypan blue exclusion assay; format: functional, cell-based; in short: as §6
# [25] = test system: SH-SY5Y; assay: Cytotoxicity against human SH-SY5Y assessed as p53 protein accumulation at 1 uM after 20 hrs by Western blotting; format: functional, cell-based
# In short: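 SH-SY5Y extracts prepared after 20 h incubation at the indicated concentrations. p53 content measured by Western blot, 50 μg protein loaded per point.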
# [26] = test system: SH-SY5Y; assay: Cytotoxicity against human SH-SY5Y at 1 uM after 24 hrs by trypan blue exclusion assay; format: functional, cell-based
# In short: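 SH-SY5Y cells given 1 μM. Viability at 24 h scored by dye exclusion.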
compound,measurement,setting,value
CN(C)CCN1C(=O)c2cccc3cc([N+](=O)[O-])cc(c23)C1=O [MITONAFIDE],EC50,[1],11500 nM
same,Kapp,[1],2.2 ×10⁶ /M
same,Activity,[2],Active
same,Activity,[3],Active
same,Activity,[4],Active
same,viability at 5 µM,[5],70%
same,Activity,[6],Active
same,Activity,[7],Active
same,Activity,[8],inactive
same,Activity,[9],inactive
same,IC50,[10],1600 nM
COc1ccccc1CNCCCCCCCCCN1C(=O)c2cccc3cccc(c23)C1=O,IC50,[11],500 nM
same,IC50,[12],1300 nM
same,Activity,[13],inactive
same,Activity,[14],inactive
COc1ccccc1CNCCCCCCCCN1C(=O)c2ccc3c4c(ccc(c24)C1=O)C(=O)N(CCCCCCCCNCc1ccccc1OC)C3=O,IC50,[11],1000 nM
same,IC50,[12],1600 nM
COc1ccccc1CNCCN1C(=O)c2cccc3cccc(c23)C1=O,IC50,[11],2000 nM
same,Activity,[15],inactive
same,Activity,[13],inactive
same,Activity,[14],inactive
COc1ccccc1CNCCCCCCN1C(=O)c2cccc3cccc(c23)C1=O,Activity,[16],inactive
same,Activity,[15],inactive
COc1ccccc1CNCCCCN1C(=O)c2ccc3c4c(ccc(c24)C1=O)C(=O)N(CCCCNCc1ccccc1OC)C3=O,IC50,[11],700 nM
same,IC50,[12],800 nM
COc1ccccc1CNCCCCCCCN1C(=O)c2cccc3cccc(c23)C1=O,Activity,[16],inactive
same,Activity,[15],inactive
COc1ccccc1CNCCCCCCCCCCN1C(=O)c2ccc3c4c(ccc(c24)C1=O)C(=O)N(CCCCCCCCCCNCc1ccccc1OC)C3=O,IC50,[11],200 nM
same,IC50,[12],700 nM
COc1ccccc1CNCCCCCN1C(=O)c2ccc3c4c(ccc(c24)C1=O)C(=O)N(CCCCCNCc1ccccc1OC)C3=O,IC50,[11],1100 nM
same,IC50,[12],1100 nM
COc1ccccc1CNCCCCCCCCCCN1C(=O)c2cccc3cccc(c23)C1=O,IC50,[11],2000 nM
same,IC50,[12],8000 nM
COc1ccccc1CNCCCCCCCCN1C(=O)c2cccc3cccc(c23)C1=O,IC50,[11],1400 nM
same,IC50,[12],1200 nM
COc1ccccc1CNCCN1C(=O)c2ccc3c4c(ccc(c24)C1=O)C(=O)N(CCNCc1ccccc1OC)C3=O,IC50,[11],700 nM
same,IC50,[12],1300 nM
same,EC50,[1],93 nM
same,Kapp,[1],2.72 ×10⁸ /M
same,Activity,[13],inactive
same,Activity,[14],inactive
same,Activity,[2],Active
same,Activity,[3],Active
same,Activity,[17],Active
same,Activity,[18],Dose-dependent effect
same,Activity,[19],Active
same,Activity,[20],Active
same,Activity,[21],Active
same,viability at 1 µM,[22],60%
same,Activity,[23],Active
same,IC50,[24],1400 nM
same,Activity,[25],Active
same,viability at 5 µM,[5],70%
same,Activity,[6],Active
same,Activity,[7],Active
same,Activity,[8],Active
same,Activity,[9],Active
same,IC50,[10],900 nM
COc1ccccc1CNCCCCCN1C(=O)c2cccc3cccc(c23)C1=O,Activity,[16],inactive
same,Activity,[15],inactive
COc1ccccc1CNCCCCCCN1C(=O)c2ccc3c4c(ccc(c24)C1=O)C(=O)N(CCCCCCNCc1ccccc1OC)C3=O,IC50,[11],1200 nM
same,IC50,[12],2200 nM
COc1ccccc1CNCCCCCCCN1C(=O)c2ccc3c4c(ccc(c24)C1=O)C(=O)N(CCCCCCCNCc1ccccc1OC)C3=O,IC50,[11],1700 nM
same,IC50,[12],2500 nM
COc1ccccc1CNCCCN1C(=O)c2ccc3c4c(ccc(c24)C1=O)C(=O)N(CCCNCc1ccccc1OC)C3=O,IC50,[11],200 nM
same,IC50,[12],400 nM
same,EC50,[1],122 nM
same,Kapp,[1],2.07 ×10⁸ /M
same,Activity,[13],inactive
same,Activity,[14],inactive
same,Activity,[2],Active
same,Activity,[3],Active
same,Activity,[17],Active
same,Activity,[18],Dose-dependent effect
same,Activity,[23],Active
same,IC50,[24],1400 nM
same,Activity,[26],inactive
same,viability at 5 µM,[5],70%
same,Activity,[6],Active
same,Activity,[7],Active
same,Activity,[8],Active
same,Activity,[9],Active
same,IC50,[10],1200 nM
COc1ccccc1CNCCCCCCCCCN1C(=O)c2ccc3c4c(ccc(c24)C1=O)C(=O)N(CCCCCCCCCNCc1ccccc1OC)C3=O,IC50,[11],400 nM
same,IC50,[12],1400 nM
COc1ccccc1CNCCCN1C(=O)c2cccc3cccc(c23)C1=O,Activity,[16],inactive
same,Activity,[15],inactive
COc1ccccc1CNCCCCN1C(=O)c2cccc3cccc(c23)C1=O,IC50,[11],1700 nM
same,IC50,[12],3200 nM
